Tested on: Human immunodeficiency virus 2
Test: Antiviral activity against HIV2 ROD infected in human CEM/0 cells assessed as inhibition of virus-induced syncytia cell formation measured after 4 to 5 days by microscopic analysis
Details: Human immunodeficiency virus 2, ISOLATE ROD, CCRF-CEM; call rule not given here

Row | EC50 | SMILES
1 | 400 nM | Cc1cn([C@H]2C=C[C@@H](COP(=O)(O)OP(=O)(O)OP(=O)(O)O)O2)c(=O)[nH]c1=O [STAVUDINE TRIPHOSPHATE]
2 | 220 nM | Cc1cn([C@H]2C=C[C@@H](CO)O2)c(=O)[nH]c1=O [STAVUDINE]

Tested on: not listed separately
Test: Stability in human CEM/0 cell extract assessed as parent compound remaining after 98 hrs by HPLC analysis
Type: ADME, tissue-based, CCRF-CEM
Details: read-out: Stabilty
In short: (§1)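 Extract preparation: CEM CD4⁺ T-cells grown in RPMI-1640 to ~3 × 10⁶ cells/mL, washed in cold PB, resuspended at 10⁸ cells/mL, sonicated, clarified at 10,000 rpm and stored at −80 °C. Compounds from 50 mM DMSO stock (diluted to 6.0 mM in DMSO) incubated in the extract. Reactions stopped with THF, put on ice, centrifuged and filtered.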

Row | remaining at 98 h | SMILES
3 | 89% | CCCCCCCCCC(=O)c1ccc(COP(=O)(O)OP(=O)(O)OP(=O)(O)OC[C@@H]2C=C[C@H](n3cc(C)c(=O)[nH]c3=O)O2)cc1

Tested on: not listed separately
Test: Prodrug conversion in human CEM/0 cell extract assessed as d4TDP formation after 96 hrs by HPLC analysis
Type: ADME, tissue-based
Details: ccrf-cem
In short: as §1

Row | Drug metabolism | SMILES
4 | Metabolite_Notdetected | CCCCCCCCCC(=O)c1ccc(COP(=O)(O)OP(=O)(O)OP(=O)(O)OC[C@@H]2C=C[C@H](n3cc(C)c(=O)[nH]c3=O)O2)cc1

Tested on: not listed separately
Test: Prodrug conversion in human CEM/0 cell extract assessed as d4TTP formation after 96 hrs by HPLC analysis
Type: ADME, tissue-based
Details: ccrf-cem
In short: as §1

Row | Drug metabolism | SMILES
5 | Metabolite_Notdetected | CCCCCCCCCC(=O)c1ccc(COP(=O)(O)OP(=O)(O)OP(=O)(O)OC[C@@H]2C=C[C@H](n3cc(C)c(=O)[nH]c3=O)O2)cc1

Tested on: not listed separately
Test: Cytotoxicity against human CEM/0 CD4+ T cells assessed as reduction in cell viability
Type: cell-based, CCRF-CEM
Details: not given
In short: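 Cytostatic readout: CC₅₀ is the compound concentration inhibiting CEM CD4⁺ T-cell proliferation by 50%. Values are the mean ± SD of n = 2−3 independent experiments.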

Row | SMILES | CC50
6 | Cc1cn([C@H]2C=C[C@@H](COP(=O)(O)OP(=O)(O)OP(=O)(O)O)O2)c(=O)[nH]c1=O [STAVUDINE TRIPHOSPHATE] | > 100000 nM

Tested on: not listed separately
Test: Prodrug conversion in PBS buffer at pH 7.3 assessed as pig liver esterase-mediated cleavage of ketobenzyl-residue measured over 800 hrs by HPLC analysis
Type: ADME, Sus scrofa
Details: pH 7.3, 800 h

Row | Drug metabolism | SMILES
7 | Metabolite_Notdetected | CCCCCCCCCC(=O)c1ccc(COP(=O)(O)OP(=O)(O)OP(=O)(O)OC[C@@H]2C=C[C@H](n3cc(C)c(=O)[nH]c3=O)O2)cc1

Tested on: Human immunodeficiency virus 2
Test: Antiviral activity against HIV2 ROD infected in human TK-deficient […] cells assessed as inhibition of viral-induced giant cell formation incubated for 4 to 5 days by microscopy
Details: Human immunodeficiency virus 2, ISOLATE ROD

Row | EC50 | SMILES
8 | > 100000 nM | Cc1cn([C@H]2C=C[C@@H](COP(=O)(O)OP(=O)(O)OP(=O)(O)O)O2)c(=O)[nH]c1=O [STAVUDINE TRIPHOSPHATE]
9 | 150000 nM | Cc1cn([C@H]2C=C[C@@H](CO)O2)c(=O)[nH]c1=O [STAVUDINE]

Tested on: not listed separately
Test: Substrate activity at HIV reverse transcriptase assessed as increase in primer extension incubated at 37 degC for 60 mins and at 80 degC for 3 mins in presence of fluorescent-lebelled dATP, dCTP and dGTP by PAGE analysis
Type: ADME
Details: human immunodeficiency virus, 1.05 h; time 63 min

Row | Activity | SMILES
10 | Active | CCCCCCCCCC(=O)c1ccc(COP(=O)(O)OP(=O)(O)OP(=O)(O)OC[C@@H]2C=C[C@H](n3cc(C)c(=O)[nH]c3=O)O2)cc1
11 | Active | Cc1cn([C@H]2C=C[C@@H](COP(=O)(O)OP(=O)(O)OP(=O)(O)O)O2)c(=O)[nH]c1=O [STAVUDINE TRIPHOSPHATE]

Tested on: not listed separately
Test: Stability of compound in human CEM/0 cell extract assessed as half life by RP18-HPLC analysis
Type: ADME, tissue-based, CCRF-CEM
Details: not given
In short: as §1

Row | half-life | SMILES
12 | > 30 h | CCCCCCCCCC(=O)c1ccc(COP(=O)(O)OP(=O)(O)OP(=O)(O)OC[C@@H]2C=C[C@H](n3cc(C)c(=O)[nH]c3=O)O2)cc1

Tested on: not listed separately
Test: Chemical stability of compound in PBS at pH 7.3 by RP18-HPLC analysis
Type: physicochemical
Details: buffer
In short: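 From 50 mM DMSO stocks, diluted to 1.9 mM hydrolysis solutions in water/DMSO. Reaction started by adding phosphate buffer (50 mM, pH 7.3; 25 mM also stated). Incubated at 37 °C with time-course sampling. Starting material and products (γ-kb-NTP, d4TDP, thymine) followed by analytical rp18 HPLC, from which t½ was calculated.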

Row | Stabilty | SMILES
13 | Stable | CCCCCCCCCC(=O)c1ccc(COP(=O)(O)OP(=O)(O)OP(=O)(O)OC[C@@H]2C=C[C@H](n3cc(C)c(=O)[nH]c3=O)O2)cc1

Tested on: Human immunodeficiency virus 1
Test: Antiviral activity against HIV1 3B infected in human CEM/0 cells assessed as inhibition of virus-induced syncytia cell formation measured after 4 to 5 days by microscopic analysis
Type: functional, organism-based
Details: Human immunodeficiency virus 1, 3B, CCRF-CEM
In short: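 Syncytium-inhibition assay in wild-type CEM/0 or TK-deficient CEM/TK⁻ cells, ~3 × 10⁵ cells/mL, infected with 100 CCID₅₀/mL HIV-1(III_B) or HIV-2(ROD), with serial compound dilutions. Incubated 4−5 days at 37 °C in humidified CO₂ atmosphere. Giant cells scored microscopically; EC₅₀ is the concentration halving HIV-induced giant cell formation. Values are the mean ± SD of n = 2−3 independent experiments.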

Row | EC50 | SMILES
14 | 1050 nM | Cc1cn([C@H]2C=C[C@@H](COP(=O)(O)OP(=O)(O)OP(=O)(O)O)O2)c(=O)[nH]c1=O [STAVUDINE TRIPHOSPHATE]
15 | 430 nM | Cc1cn([C@H]2C=C[C@@H](CO)O2)c(=O)[nH]c1=O [STAVUDINE]

Tested on: not listed separately
Test: Substrate activity at human DNA polymerase gamma assessed as increase in primer extension incubated at 37 degC for 60 mins and at 80 degC for 3 mins in presence of fluorescent-lebelled dATP, dCTP and dGTP by PAGE analysis
Type: ADME
Details: 1.05 h, time 63 min
In short: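 Human DNA polymerase γ (4 U) with Cy3-primer/template duplex 0.20 μM in 60 mM Tris-HCl pH 8, 5 mM MgOAc, 1.0 mM DTT, 0.1 mM spermine, 0.01% BSA. Preincubated 5 min at 37 °C without nucleotides, then run 60 min at 37 °C with nucleotides 250 μM, then 80 °C for 3 min. Denaturing 15% PAGE with fluorescence imaging.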

Row | Activity | SMILES
16 | Not Active | CCCCCCCCCC(=O)c1ccc(COP(=O)(O)OP(=O)(O)OP(=O)(O)OC[C@@H]2C=C[C@H](n3cc(C)c(=O)[nH]c3=O)O2)cc1
